Experiments:
[1] = biological target: T1, Alpha-1D adrenergic receptor (Homo sapiens, UniProt P25100); test: Binding affinity towards cloned human alpha-1D adrenergic receptor was determined using [125]-HEAT as radioligand
T1 sequence (P25100 whole entry): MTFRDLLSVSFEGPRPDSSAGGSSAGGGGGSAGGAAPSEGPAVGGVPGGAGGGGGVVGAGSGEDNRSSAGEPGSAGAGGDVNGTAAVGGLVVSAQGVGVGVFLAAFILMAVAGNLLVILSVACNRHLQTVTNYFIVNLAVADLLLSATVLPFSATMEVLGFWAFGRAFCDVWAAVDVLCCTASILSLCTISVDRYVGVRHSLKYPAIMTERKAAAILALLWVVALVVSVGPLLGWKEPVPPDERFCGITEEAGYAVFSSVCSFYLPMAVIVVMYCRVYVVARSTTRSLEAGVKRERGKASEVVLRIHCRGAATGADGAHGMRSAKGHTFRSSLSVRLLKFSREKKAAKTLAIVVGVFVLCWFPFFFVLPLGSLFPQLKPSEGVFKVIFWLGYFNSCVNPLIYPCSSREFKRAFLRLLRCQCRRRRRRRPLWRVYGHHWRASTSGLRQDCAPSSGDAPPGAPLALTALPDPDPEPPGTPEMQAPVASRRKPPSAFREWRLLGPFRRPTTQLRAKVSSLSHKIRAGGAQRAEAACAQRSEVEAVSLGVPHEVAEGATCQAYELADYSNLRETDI
Method in brief: (§1)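 Human α1a, α1b and α1d cDNAs transiently expressed in COS-1 cells (DEAE-dextran); membranes harvested 72 h post-transfection. Competition versus 50 pM [125I]HEAT (final), 0.1 pM–10 μM test compound in half-log steps, in TNE buffer pH 7.4. Membrane protein 0.1 μg (α1a, α1b) or 2.6 μg (α1d); 1 h at 25 °C. Filtration, scintillation counting; Ki = IC50/(1 + [L]/Kd). Ratios are subtype Ki over α1a Ki.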

[2] = biological target: T2, Alpha-1B adrenergic receptor (Homo sapiens, UniProt P35368); test: Binding affinity towards cloned human alpha-1B adrenergic receptor was determined using [125]-HEAT as radioligand; method in brief: as §1
T2 sequence (P35368 whole entry): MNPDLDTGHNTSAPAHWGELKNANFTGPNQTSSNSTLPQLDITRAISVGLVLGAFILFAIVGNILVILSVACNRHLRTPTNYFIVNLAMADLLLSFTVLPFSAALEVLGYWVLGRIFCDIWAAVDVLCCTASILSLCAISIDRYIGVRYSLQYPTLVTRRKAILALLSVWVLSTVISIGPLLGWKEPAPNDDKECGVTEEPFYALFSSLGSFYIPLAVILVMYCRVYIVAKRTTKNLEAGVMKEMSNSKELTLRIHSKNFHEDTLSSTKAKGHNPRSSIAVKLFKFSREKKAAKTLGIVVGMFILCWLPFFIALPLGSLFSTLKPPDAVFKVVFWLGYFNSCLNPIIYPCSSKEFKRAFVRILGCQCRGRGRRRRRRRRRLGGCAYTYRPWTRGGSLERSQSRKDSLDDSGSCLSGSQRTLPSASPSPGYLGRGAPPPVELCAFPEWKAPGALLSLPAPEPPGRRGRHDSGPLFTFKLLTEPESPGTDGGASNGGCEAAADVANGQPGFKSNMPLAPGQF

[3] = biological target: T3, Alpha-1A adrenergic receptor (Homo sapiens, UniProt P35348); test: Binding affinity towards cloned human alpha-1A adrenergic receptor was determined using [125]-HEAT as radioligand
T3 sequence (P35348 whole entry): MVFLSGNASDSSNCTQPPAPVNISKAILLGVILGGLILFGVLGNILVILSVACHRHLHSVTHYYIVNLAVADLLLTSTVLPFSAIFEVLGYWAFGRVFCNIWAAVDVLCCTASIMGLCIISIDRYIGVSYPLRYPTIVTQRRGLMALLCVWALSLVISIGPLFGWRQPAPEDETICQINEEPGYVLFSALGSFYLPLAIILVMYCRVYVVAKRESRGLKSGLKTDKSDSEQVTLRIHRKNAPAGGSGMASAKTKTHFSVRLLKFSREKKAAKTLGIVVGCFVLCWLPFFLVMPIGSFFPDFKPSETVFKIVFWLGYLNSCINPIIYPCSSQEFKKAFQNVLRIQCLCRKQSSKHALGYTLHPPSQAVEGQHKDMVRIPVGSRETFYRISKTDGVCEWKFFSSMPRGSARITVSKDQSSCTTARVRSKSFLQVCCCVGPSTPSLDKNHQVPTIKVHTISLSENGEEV

[4] = biological target: Adrenergic receptors; alpha-1 A & B (Homo sapiens) (UniProt P35348+P35368); test: Ratio of binding affinity towards Alpha1b to Alpha-1A; type: protein assay; method in brief: as §1
[5] = test system: Alpha-1D/Alpha-1A adrenergic receptor (Homo sapiens); test: Ratio of binding affinity towards Alpha1d to Alpha-1A

Question: For `CC(C)Oc1ccccc1N1CCN(CC(O)CNC(=O)c2ccc3c(c2)C(=O)N(c2ccc(N(C)C)cc2)C3=O)CC1` (stereo not given), which Ki [1] is on record?
Answer: 40 nM

Question: And the Ki [2]?
Answer: > 2000 nM

Question: And the Ki [3]?
Answer: 0.8 nM

Question: And the Ratio [4]?
Answer: > 2000

Question: Which results are given for `CC(C)Oc1ccccc1N1CCN(C[C@@H](O)CNC(=O)c2ccc3c(c2)C(=O)N(c2ccc(O)cc2)C3=O)CC1`?
Answer: Ki [1]: 137 nM; Ki [2]: > 2000 nM; Ki [3]: 0.46 nM; Ratio [4]: > 4350

Question: For `COc1ccc(N2C(=O)c3ccc(C(=O)NC[C@H](O)CN4CCN(c5ccccc5OC(C)C)CC4)cc3C2=O)cc1`, which Ki [1] is on record?
Answer: 124 nM

Question: And the Ki [2]?
Answer: > 1750 nM

Question: For `CC(C)Oc1ccccc1N1CCN(CC(O)CNC(=O)c2ccc3c(c2)C(=O)N(c2ccccc2)C3=O)CC1` (stereo not given), which Ki [1] is on record?
Answer: 65 nM

Question: What about the Ki [2] of the same compound?
Answer: > 2000 nM

Question: And the Ki [3]?
Answer: 0.9 nM

Question: What about the Ratio [4] of the same compound?
Answer: > 1820

Question: And the Ratio [5]?
Answer: 72

Question: How did the Ki [1] turn out when `CC(C)Oc1ccccc1N1CCN(CC(O)CNC(=O)c2ccc3c(c2)C(=O)N(c2ccc(O)cc2)C3=O)CC1` (stereo not given) was run?
Answer: 28 nM

Question: What about the Ki [2] of the same compound?
Answer: > 2000 nM

Question: And the Ki [3]?
Answer: 0.88 nM

Question: And the Ratio [4]?
Answer: > 2270

Question: Which Ki [1] does the source give for `Cc1ccc(N2C(=O)c3ccc(C(=O)NCC(O)CN4CCN(c5ccccc5OC(C)C)CC4)cc3C2=O)cc1` (stereo not given) here?
Answer: 62 nM

Question: What about the Ki [2] of the same compound?
Answer: > 2000 nM

Question: And the Ki [3]?
Answer: 0.66 nM

Question: What about the Ratio [4] of the same compound?
Answer: > 3030

Question: What does the source list for `CC(C)Oc1ccccc1N1CCN(CC(O)CNC(=O)c2ccc3c(c2)C(=O)N(c2ccc(F)cc2)C3=O)CC1` (stereo not given)?
Answer: Ki [1]: 111 nM; Ki [2]: > 1660 nM; Ki [3]: 1.5 nM; Ratio [4]: > 1100

Question: Which results are given for `CCOc1ccccc1N1CCN(CC(O)CNC(=O)c2ccc3c(c2)C(=O)N(c2cccc(F)c2)C3=O)CC1` (stereo not given)?
Answer: Ki [1]: 137 nM; Ki [2]: > 2000 nM; Ki [3]: 4.25 nM; Ratio [4]: > 470

Question: How did the Ki [1] turn out when `CC(C)Oc1ccccc1N1CCN(C[C@H](O)CNC(=O)c2ccc3c(c2)C(=O)N(c2cccc(F)c2)C3=O)CC1` was run?
Answer: 63 nM

Question: And the Ki [2]?
Answer: > 2000 nM

Question: And the Ki [3]?
Answer: 8 nM

Question: What about the Ratio [4] of the same compound?
Answer: > 250

Question: Which results are given for `COc1ccc(N2C(=O)c3ccc(C(=O)NC[C@@H](O)CN4CCN(c5ccccc5OC(C)C)CC4)cc3C2=O)cc1`?
Answer: Ki [1]: 52 nM; Ki [2]: > 2000 nM

Question: For `CC(C)Oc1ccccc1N1CCN(CCCNC(=O)c2ccc3c(c2)C(=O)N(c2ccc(O)cc2)C3=O)CC1`, which Ki [1] is on record?
Answer: 10 nM

Question: What about the Ki [2] of the same compound?
Answer: 255 nM

Question: And the Ki [3]?
Answer: 0.2 nM

Question: And the Ratio [4]?
Answer: 1270

Question: What about the Ratio [5] of the same compound?
Answer: 50

Question: Which results are given for `CC(C)Oc1ccccc1N1CCN(CC(O)CNC(=O)c2ccc3c(c2)C(=O)N(c2ccc(Cl)cc2)C3=O)CC1` (stereo not given)?
Answer: Ki [1]: 55 nM; Ki [2]: 606 nM; Ki [3]: 0.95 nM; Ratio [4]: 640

Question: With `CC(C)Oc1ccccc1N1CCN(CC(O)CNC(=O)c2ccc3c(c2)C(=O)N(c2ccc(C(C)(C)C)cc2)C3=O)CC1` (stereo not given) as the compound, how does the Ki [1] read?
Answer: 75 nM

Question: What about the Ki [2] of the same compound?
Answer: > 2000 nM

Question: What about the Ki [3] of the same compound?
Answer: 3.05 nM

Question: And the Ratio [4]?
Answer: > 650

Question: What does the source list for `COC(CNC(=O)c1ccc2c(c1)C(=O)N(c1cccc(F)c1)C2=O)CN1CCN(c2ccccc2OC(C)C)CC1` (stereo not given)?
Answer: Ki [1]: 407 nM; Ki [2]: > 2000 nM; Ki [3]: 6.9 nM; Ratio [4]: > 290

Question: How did the Ki [1] turn out when `CC(C)Oc1ccccc1N1CCN(CC(O)CNC(=O)c2ccc3c(c2)C(=O)N(c2ccc([N+](=O)[O-])cc2)C3=O)CC1` (stereo not given) was run?
Answer: 38 nM

Question: And the Ki [2]?
Answer: > 2000 nM

Question: What about the Ki [3] of the same compound?
Answer: 1.8 nM

Question: What about the Ratio [4] of the same compound?
Answer: > 1110

Question: For `Cc1cccc(N2C(=O)c3ccc(C(=O)NCC(O)CN4CCN(c5ccccc5OC(C)C)CC4)cc3C2=O)c1` (stereo not given), which Ki [1] is on record?
Answer: 73 nM

Question: And the Ki [2]?
Answer: > 2000 nM

Question: What about the Ki [3] of the same compound?
Answer: 0.9 nM

Question: And the Ratio [4]?
Answer: > 2220

Question: `CC(C)Oc1ccccc1N1CCN(CC(O)CNC(=O)c2ccc3c(c2)C(=O)N(c2ccc(Cl)c(Cl)c2)C3=O)CC1` (stereo not given) was tested. Which Ki [1] did it give?
Answer: 51 nM

Question: What about the Ki [2] of the same compound?
Answer: 1230 nM

Question: And the Ki [3]?
Answer: 1.19 nM

Question: What about the Ratio [4] of the same compound?
Answer: 1030

Question: What about the Ratio [5] of the same compound?
Answer: 43

Question: How did the Ki [1] turn out when `COc1ccccc1N1C(=O)c2ccc(C(=O)NCC(O)CN3CCN(c4ccccc4OC(C)C)CC3)cc2C1=O` (stereo not given) was run?
Answer: 72 nM

Question: And the Ki [2]?
Answer: 1640 nM

Question: What about the Ki [3] of the same compound?
Answer: 1.47 nM

Question: And the Ratio [4]?
Answer: 1110

Question: With `COc1ccccc1N1CCN(CC(O)CNC(=O)c2ccc3c(c2)C(=O)N(c2cccc(F)c2)C3=O)CC1` (stereo not given) as the compound, how does the Ki [1] read?
Answer: 540 nM

Question: What about the Ki [2] of the same compound?
Answer: > 2000 nM

Question: And the Ki [3]?
Answer: 22 nM

Question: And the Ratio [4]?
Answer: > 90

Question: How did the Ki [1] turn out when `COc1ccc(N2C(=O)c3ccc(C(=O)NCC(O)CN4CCN(c5ccccc5OC(C)C)CC4)cc3C2=O)cc1OC` (stereo not given) was run?
Answer: 56 nM

Question: And the Ki [2]?
Answer: > 2000 nM

Question: What about the Ki [3] of the same compound?
Answer: 0.98 nM

Question: And the Ratio [4]?
Answer: > 2040

Question: And the Ratio [5]?
Answer: 57

Question: For `COc1cc(N2C(=O)c3ccc(C(=O)NCC(O)CN4CCN(c5ccccc5OC(C)C)CC4)cc3C2=O)cc(OC)c1OC` (stereo not given), which Ki [1] is on record?
Answer: 152 nM

Question: What about the Ki [2] of the same compound?
Answer: > 2000 nM

Question: What about the Ki [3] of the same compound?
Answer: 1.22 nM

Question: And the Ratio [4]?
Answer: > 1640

Question: And the Ratio [5]?
Answer: 125

Question: Which results are given for `CC(C)Oc1ccccc1N1CCN(CC(O)CNC(=O)c2ccc3c(c2)C(=O)N(c2cccc(Cl)c2)C3=O)CC1` (stereo not given)?
Answer: Ki [1]: 41 nM; Ki [2]: 605 nM; Ki [3]: 0.76 nM; Ratio [4]: 800; Ratio [5]: 54

Question: Which Ki [1] does the source give for `CC(C)Oc1ccccc1N1CCN(CC(O)CNC(=O)c2ccc3c(c2)C(=O)N(c2cccc(F)c2)C3=O)CC1` (stereo not given) here?
Answer: 75 nM

Question: And the Ki [2]?
Answer: > 2000 nM

Question: And the Ki [3]?
Answer: 1.5 nM

Question: What about the Ratio [4] of the same compound?
Answer: > 1220

Question: What does the source list for `COc1ccc(N2C(=O)c3ccc(C(=O)NCC(O)CN4CCN(c5ccccc5OC(C)C)CC4)cc3C2=O)cc1` (stereo not given)?
Answer: Ki [1]: 51 nM; Ki [2]: > 2000 nM

Question: `CC(C)Oc1ccccc1N1CCN(CCCNC(=O)c2ccc3c(c2)C(=O)N(c2ccc(N(C)C)cc2)C3=O)CC1` was tested. Which Ki [1] did it give?
Answer: 15 nM

Question: And the Ki [2]?
Answer: 465 nM

Question: What about the Ki [3] of the same compound?
Answer: 0.18 nM

Question: And the Ratio [4]?
Answer: 2580

Reference: ChEMBL document CHEMBL1133729, “Design, synthesis, and structure-activity relationships of phthalimide-phenylpiperazines: a novel series of potent and selective alpha(1)(a)-adrenergic receptor antagonists” (J Med Chem, 2000)
